# Screens from PubChem.
# Compounds with a hit are over-represented: about 3.3% of the library has one in this group of screens.
# Arr AP2 block = human beta-arrestin and AP2 interaction inhibition. FITC-arrestin peptide / GST-AP2 beads, flow cytometry; AP2 beta2 appendage carries R879A mutation. inhibition, % at 10 µM. 340,000 tested, 0.31% active. AID 504490;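 active means inhibition above a set limit, near 3 SD of compounds lacking own fluorescence, cut at about 54% in these data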;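 further: plate controls were DMSO wells for no effect and 5 µM unlabelled arrestin peptide for full effect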
#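 System: GST-AP2 R879A glutathione beads | Also added: FITC-arrestin peptide, 50 nM | Times: 12 min plus 1 h, RT | Signal: Bead flow cytometry, FITC channel | Buffer or medium: PBS with 0.05% Tween 20 and 0.1% BSA | Read-out basis: Percent drop in bead-associated FITC signal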
# Granule exo inh = lytic granule exocytosis inhibition; AID 651702; 360,000 tested, 0.66% active; inhibition, % at 10 µM; TALL-104 LAMP-1 surface exposure, flow cytometry; cells stimulated with thapsigargin and PMA;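 active means inhibition above about 55%, limit read from the data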
# ABCB6 inh 2 = human ABCB6 transporter inhibition. AID 602162. fluorescence ratio to DMSO, % at 10 µM. Q9NP58. K562-ABCB6 porphyrin accumulation, flow cytometry, 1 h; hits give low values. 360,000 tested, 0.19% active;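 active means fluorescence ratio to DMSO below 75%, the collection mean minus 3 SD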;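 further: signal is porphyrin accumulated inside mitochondria; 100% equals median channel fluorescence of DMSO control wells; lower ratio means ABCB6 inhibition with less porphyrin fluorescence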
# Target sequence (Q9NP58 whole entry, looked up): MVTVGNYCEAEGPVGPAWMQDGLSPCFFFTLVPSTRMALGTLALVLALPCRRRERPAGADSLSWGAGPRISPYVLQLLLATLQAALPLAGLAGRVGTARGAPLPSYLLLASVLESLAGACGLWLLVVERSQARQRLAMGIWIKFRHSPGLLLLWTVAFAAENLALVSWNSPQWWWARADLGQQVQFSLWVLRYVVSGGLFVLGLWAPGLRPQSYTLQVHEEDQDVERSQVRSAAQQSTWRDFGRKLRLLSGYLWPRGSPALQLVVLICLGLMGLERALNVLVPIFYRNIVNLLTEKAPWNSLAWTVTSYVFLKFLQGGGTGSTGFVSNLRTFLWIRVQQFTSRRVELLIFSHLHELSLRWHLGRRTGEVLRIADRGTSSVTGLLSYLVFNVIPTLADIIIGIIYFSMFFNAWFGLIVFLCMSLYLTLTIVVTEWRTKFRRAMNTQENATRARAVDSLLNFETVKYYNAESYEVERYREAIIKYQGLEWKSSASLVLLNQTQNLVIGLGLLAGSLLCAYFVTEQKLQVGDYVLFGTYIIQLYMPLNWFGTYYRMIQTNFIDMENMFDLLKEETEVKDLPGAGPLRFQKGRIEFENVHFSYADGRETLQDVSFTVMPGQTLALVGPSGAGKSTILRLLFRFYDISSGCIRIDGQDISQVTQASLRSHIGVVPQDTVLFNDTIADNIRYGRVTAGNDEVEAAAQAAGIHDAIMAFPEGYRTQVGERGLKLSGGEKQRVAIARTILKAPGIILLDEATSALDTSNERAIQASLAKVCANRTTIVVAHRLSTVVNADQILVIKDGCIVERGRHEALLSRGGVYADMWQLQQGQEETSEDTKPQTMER
# Myeloid diff 2 = myeloid differentiation induction. 360,000 tested, 1% active. ER-HoxA9 myeloid progenitors, lysozyme-GFP differentiation, flow cytometry. calls only at 10 µM. AID 624256;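 active means normalized GFP-positive differentiation at or above the plate's own cutoff, the solvent-only control mean plus 3 SD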;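 further: cells exposed to compound for four days before flow analysis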
# NRP1-CendR mod = modulators of CendR peptide binding to human neuropilin-1 | O14786 | FAM-RPARPAR peptide binding to NRP-1, fluorescence polarization | inhibition, % at 25 µM | 360,000 tested, 0.85% active | AID 602438;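 active means inhibition or corrected inhibition above about 18%, plus a signal ratio from 0.5 to 1.5, limit read from the data, passing the limit was not always enough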
# ATG4B inhibitor = ATG4B (human) cysteine protease inhibition. ATG4B cleavage of LC3-PLA2, NBD-HPC fluorescence, 1 h. inhibition, % at 8.33 µM. 340,000 tested, 0.51% active; in the data active means inhibition above about 40%
# Numbers without * were called inactive; i = inactive; · = not tested or not shown; + = active, no number.
SMILES,Arr AP2 block,Granule exo inh,ABCB6 inh 2,Myeloid diff 2,NRP1-CendR mod,ATG4B inhibitor
CCOC(=O)/C(C#N)=C/C1=C(N2CCOCC2)CC(C)(C)OC1,15,2,100,i,3,-4
CCn1cc(Cl)c(C(=O)Nc2c(C)nn(Cc3c(F)c(F)c(F)c(F)c3F)c2C)n1,-8,0,92,i,3,16
O=C(NCCOC(=O)c1ccccc1)c1ccccc1,6,-2,95,i,22*,-4
Cc1ccc(Sc2ncccc2COC(=O)NC(C)C)cc1,7,2,91,i,1,-4
O=C(NCC(c1ccco1)N1CCN(c2ccc(F)cc2)CC1)C(=O)NC1CCCCC1 (stereo unspecified),30,0,100,i,19,0
COC(=O)[C@@]12CCCCN1[C@H](c1ccc(-c3cccc(Cl)c3)cc1)[C@@H]1C(=O)N(C)C(=O)[C@@H]12,-5,-3,96,i,14,-1
CS(=O)(=O)Nc1ccc2c(c1)[C@H]1C[C@H](CC(=O)NCc3cccc(F)c3)O[C@@H](CO)[C@H]1O2,·,14,110,i,-2,·
COc1ccc(C(=O)C2CC2c2ccc3c(c2)OCO3)cc1 (stereo unspecified),37,-5,94,i,28*,-5
CSc1ccc(CCNC(=O)CN2C(=O)CCSc3ccccc32)cc1,-4,2,96,i,7,0
CCOc1ccc(NC(=O)NNC(=O)C(C)Oc2ccccc2OC)cc1 (stereo unspecified),-4,-4,95,i,8,-3
CCOc1ccc(-c2nc(CN(Cc3ccccc3)C[C@@H]3CCC(=O)N3)c(C)o2)cc1,37,3,100,i,0,6
CCCN(CCC)CC(O)Cn1cc(/C=C/C(=O)c2cccs2)c2ccccc21 (stereo unspecified),-7,45,111,+,-118,-7
Cc1c(Cl)cccc1-c1ccc(C(=O)N2CCN(c3ccc([N+](=O)[O-])cc3)CC2)o1,2,58*,103,i,15,0
CC(=O)Nc1ccc(SC[C@H](Cc2ccccc2)N2CCN(CCc3ccccc3)CCC2=O)cc1,1,15,97,i,25*,-20
CCOC(=O)C1CCN(C(=O)c2ccc(Cl)c(S(=O)(=O)N3CCOCC3)c2)CC1,-3,-4,91,i,-10,-13
Nc1ccccc1Nc1ccccc1,9,8,193,+,-50,2
CN1/C(=C\C=N\NC(=O)c2cccnc2)C(C)(C)c2ccccc21,25,2,121,i,0,-2
O=C(NCc1cc(C(F)(F)F)ccc1Cl)c1cccc2c1C(=O)c1ccc(N3CCC(Cc4ccccc4)CC3)cc1S2(=O)=O,3,-4,174,+,146,-4
COCC(=O)OCC(=O)N1N=C(c2ccc(Cl)cc2)CC1c1ccco1 (stereo unspecified),6,2,97,i,-2,-2
COc1ccc(CN(Cc2nc3ccccc3c(=O)[nH]2)C(=O)NC2CCCCC2)cc1,3,-1,96,i,-10,-7
CC1CCCCN1CCNC(=O)c1cnn2ccccc12 (stereo unspecified),0,0,103,i,-8,-5
CC1CCN(c2nc(-c3cccnc3)nc3scc(-c4ccccc4)c23)CC1,3,8,101,i,-9,3
Cc1sc2nc(CSc3nnnn3-c3ccc(Cl)cc3)[nH]c(=O)c2c1C,2,4,128,+,-137,-16
CCCN1C(=O)/C(=C/C=C2\N(CC)c3ccccc3C2(C)C)SC1=S,5,13,i,+,124,5
Cc1[nH]n(-c2ccccc2)c(=S)c1C=Nc1cccc([N+](=O)[O-])c1,12,-4,97,i,24*,-13
SMILES,Arr AP2 block,Granule exo inh,ABCB6 inh 2,Myeloid diff 2,NRP1-CendR mod,ATG4B inhibitor
COc1ccc(NC(=S)N2CCN(S(=O)(=O)c3ccc(OC)cc3)CC2)cc1,10,17,100,i,-2,-1
COc1ccc(-c2nc(C(=O)NCCCN3CCOCC3)cc3c2[nH]c2ccccc23)cc1OC,9,12,98,i,-3,-46
Cc1ccc(Oc2cc([N+](=O)[O-])cc3c2C(=O)Nc2ccccc2O3)cc1,40,2,105,+,-70,3
N#Cc1cc2c(=O)n3ccccc3nc2n(-c2ccccc2Cl)c1=O,-7,-1,258,+,-20,0
NC(=O)N1c2ccccc2CC(=O)c2ccccc21,13,-2,100,i,35*,-9
O=C(N/N=C/C1C(c2ccccc2)C1(Cl)Cl)c1cccc(Cl)c1 (stereo unspecified),-1,10,99,i,25*,14
CC(C)CN=Cc1c(O)c([N+](=O)[O-])cc2oc3c(c12)CCCC3,11,95*,124,i,-14,22
O=C(CCN1CCOCC1)N1CCCC(Nc2cccc(F)c2)C1 (stereo unspecified),14,-4,99,i,-3,32
O=C(COc1ccccc1Cl)NNC(=O)c1ccc(-n2cncn2)c([N+](=O)[O-])c1,6,0,96,i,11,-8
CS(=O)(=O)c1ccc(Nc2nc(C(N)Cc3ccc(Cl)cc3)cs2)cc1 (stereo unspecified),·,2,99,i,33*,·
O=C(CCNS(=O)(=O)c1ccc(Br)cc1)NCCc1ccc(Cl)cc1,-3,49,99,i,27*,-10
COc1ccc(C)cc1NC(C)C(=O)NC(=O)NC1CCCCC1 (stereo unspecified),4,0,97,i,5,0
COc1ccc(C2CC(c3ccccc3)Nc3nc(NC(=O)c4cccs4)nn32)cc1 (stereo unspecified),40,3,108,i,31*,8
Cc1sc2nc(SCC(=O)c3cccs3)n(Cc3ccco3)c(=O)c2c1C,3,-1,103,+,-8,15
CN1/C(=C\C=N\NC(=O)c2ccc(O)cc2)C(C)(C)c2ccccc21,11,4,308,+,-84,-6
CCCCCCN1C[C@H](O)[C@@H](n2cc(C3CC3)nn2)C[C@@H]1c1ccc(OC)cc1,·,2,96,+,-12,·
COc1ccc2c(c1)OC[C@H]1[C@H]2N2C(=O)c3cc(C)ccc3NC(=O)[C@@]2(C)[C@H]1c1ccccc1,-4,6,97,i,3,-5
CCOc1ccc(-c2nc(=S)[nH][nH]2)cc1,8,1,104,i,6,-6
Brc1ccc2ncnc(Nc3cccc4ccccc34)c2c1,-18,0,91,i,1,-28
Cc1ccc(N(C(=O)CNC(=O)c2ccco2)C(C(=O)NC2CCCC2)c2cccnc2)c(C)c1 (stereo unspecified),-3,-7,99,+,-1,-5
O=C1c2ccc(Cl)cc2S(=O)(=O)c2cccc(C(=O)N3CCC(Cc4ccccc4)CC3)c21,-4,-4,93,i,26*,-15
